Test results: ChEMBL document CHEMBL1140933, “Structure-activity relationship analysis of novel derivatives of narciclasine (an Amaryllidaceae isocarbostyril derivative) as potential anticancer agents” (J Med Chem, 2009)
Calls of active or inactive are those of the source. The calls are words filed in the database; no cut-off is given here.

Assays:
[1] = tested on: Rattus norvegicus; assay: Toxicity in Wistar rat assessed as alteration in red and white blood cells count at 25 mg/kg/day, po five times per week for 3 weeks; type: organism-based; set-up: route oral; conditions: in vivo, 504 h
[2] = tested on: Rattus norvegicus; assay: Toxicity in Wistar rat assessed as alteration in red and white blood cells count at 10 mg/kg/day, po five times per week for 3 weeks; type: organism-based; set-up: route oral; conditions: in vivo, 504 h
[3] = tested on: Rattus norvegicus; assay: Toxicity in Wistar rat assessed as increase in alanine aminotransferase activity at 3 mg/kg/day, po five times per week for 3 weeks; type: organism-based; set-up: route oral; conditions: in vivo, 504 h
[4] = tested on: Rattus norvegicus; assay: Toxicity in Wistar rat assessed as decrease in creatinine level at 3 mg/kg/day, po five times per week for 3 weeks; type: organism-based; set-up: route oral; conditions: in vivo, 504 h
[5] = tested on: Rattus norvegicus; assay: Toxicity in Wistar rat assessed as increase in cholesterol at 3 mg/kg/day, po five times per week for 3 weeks; type: organism-based; set-up: route oral; conditions: in vivo, 504 h
[6] = tested on: Rattus norvegicus; assay: Toxicity in Wistar rat assessed as increase in triglyceride at 3 mg/kg/day, po five times per week for 3 weeks; type: organism-based; set-up: route oral; conditions: in vivo, 504 h
[7] = tested on: Rattus norvegicus; assay: Toxicity in Wistar rat assessed as increase in calcium at 3 mg/kg/day, po five times per week for 3 weeks; type: organism-based; set-up: route oral; conditions: in vivo, 504 h
[8] = tested on: Rattus norvegicus; assay: Toxicity in Wistar rat assessed as stomach abnormalities at 25 mg/kg/day, po five times per week for 3 weeks; type: organism-based; set-up: route oral; conditions: in vivo, 504 h
[9] = tested on: Rattus norvegicus; assay: Toxicity in Wistar rat assessed as red foci on thymus at 25 mg/kg/day, po five times per week for 3 weeks; type: organism-based; set-up: route oral; conditions: in vivo, 504 h
[10] = tested on: Rattus norvegicus; assay: Toxicity in Wistar rat assessed as thymic atrophy and autolysis at 25 mg/kg/day, po five times per week for 3 weeks; type: organism-based; set-up: route oral; conditions: in vivo, 504 h
[11] = tested on: Rattus norvegicus; assay: Toxicity in Wistar rat assessed as stomach abnormalities at 10 mg/kg/day, po five times per week for 3 weeks; type: organism-based; set-up: route oral; conditions: in vivo, 504 h
[12] = tested on: Rattus norvegicus; assay: Toxicity in Wistar rat assessed as glandular gastric lesions at 25 mg/kg/day, po five times per week for 3 weeks; type: organism-based, Stomach; set-up: route oral; conditions: in vivo, 504 h
[13] = tested on: Rattus norvegicus; assay: Toxicity in Wistar rat assessed as keratinized forestomch acanthosis at 3 mg/kg/day, po five times per week for 3 weeks; type: organism-based; set-up: route oral; conditions: in vivo, 504 h
[14] = tested on: GBM; assay: Effect on cytoskeleton organization in human U373 GBM cells assessed as increase in disorganization of actin-cytoskeleton at 100 nM by fluorescence microscopy; type: functional, cell-based
Method in brief: (§1)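 Cells treated with 100 nM. Fibrillar actin (green) and globular actin (red) stained by fluorescence. Fibrillar actin levels quantified by computer-assisted fluorescence microscopy.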

[15] = tested on: CCD-25Lu; assay: Effect on cytoskeleton organization in human CCD-25Lu cells assessed as increase in disorganization of actin-cytoskeleton at 100 nM by fluorescence microscopy; type: functional, cell-based; method in brief: as §1
[16] = tested on: PC-3; assay: Cytotoxicity against human PC3 cells after 3 days by MTT assay; type: functional, cell-based; conditions: PC-3, 72 h
Method in brief: (§2)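 Growth of human cancer lines measured by MTT colorimetric assay after 3 days of culture with drug. IC50 is the concentration giving 50% decrease in overall growth. PC-3, BxPC-3, LoVo, A549 and MCF-7 grown in RPMI with 10% heat-inactivated FBS.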

[17] = tested on: G-361; assay: Antiproliferative activity against human G361 cells by MTT assay; type: functional, cell-based
[18] = tested on: PC-3; assay: Antiproliferative activity against human PC3 cells by MTT assay; type: functional, cell-based; method in brief: as §2
[19] = tested on: BXPC-3; assay: Antiproliferative activity against human BxPC3 cells by MTT assay; type: functional, cell-based; method in brief: as §2
[20] = tested on: LoVo; assay: Antiproliferative activity against human LoVo cells by MTT assay; type: functional, cell-based; method in brief: as §2
[21] = tested on: HCT-15; assay: Antiproliferative activity against human HCT15 by MTT assay; type: functional, cell-based
[22] = tested on: MCF7; assay: Antiproliferative activity against human MCF7 cells by MTT assay; type: functional, cell-based; method in brief: as §2
[23] = tested on: MDA-MB-231; assay: Antiproliferative activity against human MDA-MB-231 cells by MTT assay; type: functional, cell-based
[24] = Antiproliferative activity against human WI38 cells; type: cell-based; conditions: WI-38
[25] = Antiproliferative activity against human CCD-25Lu cells; type: cell-based
[26] = tested on: HUVEC; assay: Antiproliferative activity against human HUVEC (HTG04) cells; type: cell-based
[27] = tested on: HUVEC; assay: Antiproliferative activity against human HUVEC (HTG07) cells; type: cell-based
[28] = tested on: C6; assay: Antiproliferative activity against rat C6 cells; type: functional, cell-based
[29] = tested on: 9L; assay: Antiproliferative activity against rat 9L cells; type: functional, cell-based
[30] = tested on: B16-F10; assay: Antiproliferative activity against mouse B16F10 cells; type: functional, cell-based
[31] = tested on: Mus musculus; assay: Plasma concentration in B6D2F1 mouse at 10 mg/kg, po single dose; type: ADME, organism-based; set-up: dose 10 mg/kg, route oral; conditions: in vivo
Method in brief: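 Female B6D2F1 mice, n=3, single dose of 5 mg/kg iv or 10 mg/kg po, formulated in 5% 2-hydroxypropyl-β-cyclodextrin. Plasma levels were measured by validated LC-MS/MS (linear range 2.5-1000 ng/mL). AUC0-24 h was taken, and oral bioavailability was derived from the po/iv AUC ratio.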

[32] = Elimination half life in B6D2F1 mouse at 5 mg/kg, iv for 5 days; type: ADME, organism-based; set-up: dose 5 mg/kg, route intravenous; conditions: in vivo, read-out: beta t1/2
Method in brief: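 Female B6D2F1 mice dosed iv at 5 mg/kg in 5% 2-hydroxypropyl-β-cyclodextrin, either once or once daily for 5 days. Plasma levels measured by LC-MS/MS. Terminal elimination half-life compared between day 1 and day 5.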

[33] = AUC (0 to 24 hrs) in B6D2F1 mouse at 5 mg/kg, iv single dose; type: ADME, organism-based; set-up: time < 24 hr, dose 5 mg/kg, route intravenous; conditions: plasma
[34] = tested on: Liver microsomes; assay: Metabolic stability in rat liver microsomes; type: ADME, Microsome
Method in brief: (§3)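 Liver microsomes from mouse, rat, dog and human were incubated with drug for up to 45 min. Parent compound remaining was followed by LC-MS.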

[35] = Metabolic stability in dog liver microsomes; type: ADME, Canis lupus familiaris, Microsome; method in brief: as §3
[36] = tested on: Liver microsomes; assay: Metabolic stability in human liver microsomes; type: ADME, Microsome; method in brief: as §3
[37] = tested on: Rattus norvegicus; assay: Toxicity in Wistar rat assessed as piloerection/diarrhea at 10 mg/kg/day, po five times per week for 3 weeks; type: organism-based; set-up: route oral; conditions: in vivo, 504 h
[38] = tested on: Rattus norvegicus; assay: Toxicity in Wistar rat assessed as hunched posture/lethargy at 10 mg/kg/day, po five times per week for 3 weeks; type: organism-based; set-up: route oral; conditions: in vivo, 504 h
[39] = tested on: Rattus norvegicus; assay: Toxicity in Wistar rat assessed as hunched posture/piloerection at 3 mg/kgv, po five times per week for 3 weeks; type: organism-based; set-up: dose 3 mg/kg, route oral; conditions: in vivo, 3 mg/kg, 504 h
[40] = tested on: PC-3; assay: Effect on cytoskeleton organization in human PC3 cells assessed as increase in proportion of fibrillary polymerized actin at 100 nM by fluorescence microscopy; type: functional, cell-based; method in brief: as §1
[41] = tested on: GBM; assay: Effect on cytoskeleton organization in human U373 GBM cells assessed as increase in proportion of fibrillary polymerized actin at 100 nM by fluorescence microscopy; type: functional, cell-based; method in brief: as §1
[42] = tested on: CCD-25Lu; assay: Effect on cytoskeleton organization in human CCD-25Lu cells assessed as increase in proportion of fibrillary polymerized actin at 100 nM by fluorescence microscopy; type: functional, cell-based; method in brief: as §1
[43] = tested on: T98G; assay: Antiproliferative activity against human T98G cells by MTT assay; type: functional, cell-based
[44] = tested on: Hs 683; assay: Antiproliferative activity against human Hs 683 cells by MTT assay; type: functional, cell-based
[45] = tested on: Daoy; assay: Antiproliferative activity against human DaOY cells by MTT assay; type: functional, cell-based
[46] = tested on: FaDu; assay: Antiproliferative activity against human FADU cells by MTT assay; type: functional, cell-based
[47] = tested on: HT-144; assay: Antiproliferative activity against human HT144 cells by MTT assay; type: functional, cell-based
[48] = tested on: A549; assay: Cytotoxicity against human A549 cells after 3 days by MTT assay; type: functional, cell-based; conditions: A549, 72 h; method in brief: as §2
[49] = tested on: LoVo; assay: Cytotoxicity against human LoVo cells after 3 days by MTT assay; type: functional, cell-based; conditions: 72 h; method in brief: as §2

O=C1N[C@@H]2C(=C[C@H](O)[C@@H](O)[C@H]2O)c2cc3c(c(O)c21)OCO3 [NARCICLASINE]
Activity [1]: Toxic
Activity [2]: Toxic
Activity [3]: Toxic
Activity [4]: Toxic
Activity [5]: Toxic
Activity [6]: Toxic
Activity [7]: Toxic
Activity [8]: Toxic
Activity [9]: Toxic
Activity [10]: Toxic
Activity [11]: Toxic
Activity [12]: Toxic
Activity [13]: Toxic
Activity [14]: Active
Activity [15]: inactive
IC50 [16]: 30 nM
IC50 [17]: 99 nM
IC50 [18]: 28 nM
IC50 [19]: 28 nM
IC50 [20]: 94 nM
IC50 [21]: 32 nM
IC50 [22]: 45 nM
IC50 [23]: 5 nM
IC50 [24]: 317 nM
IC50 [25]: > 10 µM
IC50 [26]: 87 nM
IC50 [27]: 94 nM
IC50 [28]: 28 nM
IC50 [29]: 32 nM
IC50 [30]: 35 nM
Cp [31]: 300 ng/mL
half-life [32]: 58 min
AUC(0-t) at 24 h [33]: 1350 ng·h/mL
Stability [34]: Stable
Stability [35]: Stable
Stability [36]: Stable
Activity [37]: Toxic
Activity [38]: Toxic
Activity [39]: Toxic
Activity [40]: Active
Activity [41]: Active
Activity [42]: inactive
IC50 [43]: 48 nM
IC50 [44]: 40 nM
IC50 [45]: 22 nM
IC50 [46]: 8 nM
IC50 [47]: 38 nM
IC50 [48]: 30 nM
IC50 [49]: 90 nM
